A selection: hits, their analogues and other compounds. The true share with any hit is near 3.5%.
RGS4 block = inhibitors of human RGS4 | P49798 | HEK293 M3R/RGS4 inducible, Fluo-4 calcium flux; hits give high values; triggered by carbachol at its EC20 | B-score at 10 µM | 0.45% of 310,000 active | AID 463165;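 active means B-score, a plate-corrected calcium signal, over three deviations above library mean, with baseline fluorescence within five deviations of library mean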;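 further: RGS4 expression induced by doxycycline in cells with stable M3 receptor; B-score is computed from the integrated fluorescence ratio over baseline after carbachol; higher B-score means a larger calcium signal and so more RGS4 inhibition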
Target sequence (P49798 whole entry, looked up): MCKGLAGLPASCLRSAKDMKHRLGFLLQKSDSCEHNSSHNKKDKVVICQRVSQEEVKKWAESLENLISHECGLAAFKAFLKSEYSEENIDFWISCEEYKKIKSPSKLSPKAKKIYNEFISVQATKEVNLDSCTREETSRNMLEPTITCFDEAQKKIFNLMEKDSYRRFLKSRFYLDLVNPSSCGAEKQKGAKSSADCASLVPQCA
MrgX1 agonist = human MrgX1 receptor agonism, primary screen; 0.44% of 310,000 active; MrgX1-HEK293 cells, Fluo-4 calcium fluorescence, agonist mode; hits give high values; B-score at 10 µM; Q96LB2; AID 588627;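 active means calcium response B-score plate-corrected fluorescence ratio at least 3 library SD, with starting fluorescence B-score inside 5 SD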
Target sequence (Q96LB2 whole entry, looked up): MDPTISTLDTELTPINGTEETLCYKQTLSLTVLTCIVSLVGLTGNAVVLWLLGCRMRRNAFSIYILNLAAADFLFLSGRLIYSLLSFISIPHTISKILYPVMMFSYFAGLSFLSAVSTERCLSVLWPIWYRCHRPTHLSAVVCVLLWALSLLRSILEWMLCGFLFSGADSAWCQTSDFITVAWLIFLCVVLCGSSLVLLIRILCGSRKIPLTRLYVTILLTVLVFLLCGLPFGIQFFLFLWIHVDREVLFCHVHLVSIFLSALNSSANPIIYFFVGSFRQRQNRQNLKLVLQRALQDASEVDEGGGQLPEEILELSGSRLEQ
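Test system: Stable human MrgX1 HEK293 cell line | Schedule: Overnight plating before 1 h dye loading | Read-out basis: Baseline-normalised fluorescence change ratio, B-scored | Detection: Kinetic calcium dye fluorescence, Fluo-4 NW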
MrgX1 PAM = human MrgX1 positive allosteric modulation, primary screen | AID 588675 | 0.63% of 310,000 active | MrgX1-HEK293, Fluo-4 calcium flux, FDSS; hits give high values | Q96LB2 | B-score at 10 µM;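 active means plate-corrected calcium response at least 3 library SD above typical, normal starting fluorescence, not activating the receptor alone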;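 further: compound read alongside a low EC10 to EC30 dose of BAM8-22 agonist; peak minus trough fluorescence over baseline measured at the second addition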
MrgX1 antagonist = human MrgX1 receptor antagonism, primary screen. Q96LB2. MRGX1-HEK293 calcium flux, Fluo-4, BAM8-22 antagonism; hits give low values. B-score at 10 µM. 1.3% of 310,000 active;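 active means calcium-response B-score plate-corrected more than 3 library SD below zero, starting fluorescence within 5 deviations, no agonist response on first addition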;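 further: peak minus trough fluorescence over baseline after final BAM8-22 challenge near maximal dose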
RGS4 pot = RGS4 potentiation or activation; B-score at 10 µM; 0.92% of 310,000 active; HEK293 M3R/inducible RGS4, carbachol calcium flux Fluo4; hits give low values;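 active means B-score of the integrated calcium signal more than 4 SD below the library mean, with starting fluorescence not abnormally high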;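 further: negative B-score means reduced calcium response which marks RGS4 activation or potentiation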
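Test system: HEK293 cells with stable M3R and inducible RGS4; also added: carbachol at ECmax as muscarinic agonist stimulus; schedule: dye loading 30 min 37 °C, buffer rest 30 min RT; technique: kinetic calcium fluorescence imaging with Fluo4-AM dye, 2 µM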
RGS4 block valid = RGS4 inhibitor validation | shares compounds with RGS4 block | HEK293 M3R/RGS4, carbachol calcium Fluo-4 fluorescence; carbachol added at its EC20; 0 = buffer wells, 100 = carbachol control | calcium response, % at 10 µM | 65% of 1,700 active | AID 492999;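 active means duplicate-averaged calcium response above the buffer-only control mean plus 5 SD of those controls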;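 further: integrated fluorescence ratio F max minus min over baseline F0; higher response in RGS4-induced cells means RGS4 inhibition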
M3R Ca ctr = counter-screen for RGS4 inhibitors: effect in non-induced cells. activity (percent), % at 10 µM. shares compounds with RGS4 block. HEK293 M3R non-induced, carbachol calcium Fluo-4; submaximal (EC20) carbachol stimulus; buffer wells 0%, carbachol control wells 100%. 20% of 1,900 active. AID 493000; call rule not given here;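 further: RGS4 induction absent so cells express M3R without RGS4; higher means more calcium signal and flags a non-specific hit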
M3R basal Ca ctr = signal in non-induced cells without carbachol, RGS4 inhibitor counter-screen; AID 493001; HEK293 M3R/RGS4 non-induced, Fluo-4 calcium, no carbachol; normalised: buffer wells 0%, carbachol wells 100%; shares compounds with RGS4 block; 22% of 1,900 active; calcium response (agonist-mode artifact), % at 10 µM;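 active means duplicate-averaged calcium rise in uninduced cells above buffer wells' mean plus 5 SD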
A number is an active result; i = inactive; nt = no result shown.

SMILES	RGS4 block	MrgX1 agonist	MrgX1 PAM	MrgX1 antagonist	RGS4 pot	RGS4 block valid	M3R Ca ctr	M3R basal Ca ctr
O=C(/C=C/c1ccc(NC(=O)c2ccccc2-c2ccccc2C(=O)O)cc1)c1ccccc1	28	i	i	i	i	60%	i	13%
CCC1(C)Cc2ccccc2-c2nc(NCCCO)[nH]c(=O)c21 (stereo not drawn)	i	i	i	i	i	nt	39%	i
COc1cc(/C=C2\COC/C(=C\c3cc(OC)c(OC)c(OC)c3)C2=O)cc(OC)c1OC	6.4	nt	nt	nt	i	20%	i	i
O=C1C2C(C(=O)N1/N=C/c1cccc([N+](=O)[O-])c1)C1C=CC2C12CC2 (stereo not drawn)	i	i	i	i	i	nt	nt	nt
Cc1ccc(NC(=O)OCc2cc(-c3ccccc3)on2)cc1	i	i	i	i	i	i	i	i
CCOCCCNC1=C(Cl)C(=O)c2ccccc2C1=O	5.5	i	i	i	i	30%	i	i
Cc1ccc(N2C(=O)NC(NS(=O)(=O)c3ccccc3)(C(F)(F)F)C2=O)cc1C (stereo not drawn)	i	i	i	i	i	nt	nt	nt
COC(=O)CSC1=C(C#N)C(=O)NC(c2ccccc2)S1 (stereo not drawn)	5.1	i	i	i	i	47%	i	9.5%
O=C(Oc1cccc2cccnc12)c1ccc(Br)o1	4.7	i	i	i	i	42%	i	i
Cc1cc(C)cc(C(=O)N2CC(C)OC(C)C2)c1 (stereo not drawn)	i	i	i	i	i	nt	nt	nt
COc1cccc(CN2CCC(Oc3ccc(C(=O)N4CCCCC4)cc3)CC2)c1O	i	i	i	i	i	nt	nt	nt
NC1=NC(=Nc2ccc(Cl)cc2)c2ccccc21	7.96	i	i	i	i	8.0%	i	i
COc1ccc(-c2nc(N3CCCC3)[nH]c(=O)c2C#N)cc1	i	i	i	i	i	nt	nt	nt
Cc1c(Cc2ccccc2)sc(/N=C/c2ccc3ccccc3c2)c1C(N)=O	nt	i	i	i	nt	nt	nt	nt
Nn1c(Nc2ccccc2)nc2sc3c(c2c1=O)CCC3	4.8	nt	nt	nt	i	14%	i	i
Cc1nc(N2CCOCC2)nc(OCCN(C)C)c1[N+](=O)[O-]	i	i	i	i	i	nt	nt	nt
Clc1ccc(C2=Nn3c(nnc3-c3n[nH]c4c3CCC4)SC2)cc1Cl	10	i	i	i	i	24%	i	i
Cc1ccc(-n2c(O)c(/C=C3/C(c4ccccc4)=Nc4ccccc43)c(=O)[nH]c2=O)cc1	9.8	29	i	i	i	5.0%	i	49%
C=C1C(=O)O[C@@H]2C[C@@H](C)[C@@H]3C=CC(=O)[C@@]3(C)[C@@H](OC(C)=O)[C@H]12	7.64	33.5	i	i	i	21.5%	i	11.0%
Cc1ccc(/C=C/C(=O)c2ccccc(=O)c2O)c(C)c1	i	i	i	i	i	nt	i	34.0%
COc1cc(/C=C2/S/C(=N/S(=O)(=O)c3ccccc3)NC2=O)c([N+](=O)[O-])cc1OC	5.9	i	i	i	i	38%	50%	i
CC1CCCN(Cc2c(O)ccc3c(=O)c(-c4nc5ccccc5s4)c(N)oc23)C1 (stereo not drawn)	5	i	i	i	i	16%	i	i
Cc1ccc(C(=O)N/N=C\c2cc3c(cc2Br)OCO3)s1	i	i	i	i	i	nt	nt	nt
CN(C)CCN(C(=O)c1ccc(S(=O)(=O)N(C)C)cc1)c1nc2cc3c(cc2s1)OCCO3	i	i	i	i	i	nt	nt	nt
COc1cc(/C=C2\S/C(=N/S(=O)(=O)Cc3ccccc3)NC2=O)c([N+](=O)[O-])cc1OC	i	i	i	i	i	i	i	i
SMILES	RGS4 block	MrgX1 agonist	MrgX1 PAM	MrgX1 antagonist	RGS4 pot	RGS4 block valid	M3R Ca ctr	M3R basal Ca ctr
CCOC(=O)c1ccccc1NC(=O)c1cn(-c2ccc(C)c(C)c2)c(=O)c2ccccc12	i	i	i	i	i	nt	nt	nt
Cc1ccc(C2C(C#N)=C(N)Oc3cc(C)oc(=O)c32)o1 (stereo not drawn)	7.3	i	i	i	i	22%	i	i
C[C@@H](O)[C@H]1C(=O)N2C(C(=O)O)=C(S[C@@H]3CN[C@H](C(=O)N(C)C)C3)[C@H](C)[C@H]12	i	i	i	i	i	nt	nt	nt
Cc1ccc(S(=O)(=O)N2[C@@H](c3ccc(F)cc3)C(C(=O)O)=CC[C@H]2c2cccc(C)c2)cc1	nt	i	i	i	nt	nt	nt	nt
O=C(c1ccccc1F)N1CCN(c2cccc(C(F)(F)F)c2)CC1	i	i	i	i	i	nt	nt	nt
Cc1ccc2nc(C3CCN(S(=O)(=O)c4ccc5ccccc5c4)CC3)[nH]c2c1	i	i	i	i	i	nt	nt	nt
COc1ccc(S(=O)(=O)NC2CC(C)(C)NC(C)(C)C2)c2ccccc12	i	i	i	i	i	nt	nt	nt
Nc1nc2ccc(S(=O)(=O)c3ccc4nc(N)sc4c3)cc2s1	6.3	i	i	i	i	i	i	i
CCOC(=O)CC1CCCCN1Cc1cn(C)nc1-c1ccc2c(c1)OCCO2 (stereo not drawn)	i	i	i	i	i	nt	nt	nt
N#Cc1c(NC(=O)CSc2ncn[nH]2)sc2c1CCCCC2	i	i	i	i	i	nt	i	i
FC(F)(F)c1cc(CCN2CCNC[C@H]2Cc2cccc3ccccc23)cc(C(F)(F)F)c1	5.1	i	i	i	i	7.0%	i	i
C=CCNc1nnc(SC2CC(=O)N(c3ccc(OCCC)cc3)C2=O)s1 (stereo not drawn)	i	i	i	i	i	i	i	i
Cc1c(NC(=O)CSc2nncn2-c2ccccc2)c(=O)n(-c2ccccc2)n1C	i	i	i	i	i	nt	nt	nt
CCOC(=O)CSc1nc2ccccc2c(=O)n1CC	i	i	i	i	i	nt	nt	nt
COc1ccc(/C=C2\CCCC3C2=NN(C(=O)CSc2ncn[nH]2)C3c2ccc(OC)cc2)cc1 (stereo not drawn)	i	i	i	i	i	nt	i	i
COC(=O)c1ccc(/C=C/C(=O)c2ccc(OC)c(OC)c2)cc1	8.9	i	i	i	i	7.0%	44%	i
O=C(NCc1ccco1)Nc1ccc2nsnc2c1	6.45	i	i	i	i	i	i	i
CC1=C(C(=O)c2ccccc2)C(c2cn(-c3ccccc3)nc2-c2ccc(Cl)cc2)NC(=S)N1 (stereo not drawn)	4.9	i	i	i	i	10%	i	9.0%
CCOC(=O)/C(=C/c1ccc(OC(=O)c2ccccc2)cc1)C(C)=O	i	i	i	i	i	nt	i	8.5%
CC(/C=C/c1ccccc1)=N/NC(=O)c1cccc(Br)c1	i	i	i	i	i	nt	nt	nt
O=C1NC(c2ccc(-c3ccccc3[N+](=O)[O-])o2)C(C(=O)c2ccccc2)C(O)(C(F)(F)F)N1 (stereo not drawn)	i	i	i	i	i	i	i	i
